Assay [1] concerns Mycobacterium tuberculosis. Kind of assay: Antitubercular activity against Mycobacterium tuberculosis H37Rv at 12.5 ug/mL after 5 to 8 days. The class given is functional. In outline: (§1)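 Inoculum diluted to reach growth index 999 in 5 days. Compound added from DMSO stock to 4 ml radiometric 7H12 (BACTEC-12B) broth; DMSO-only controls. Incubated at 37 °C, GI read daily until control reached 999. %inhibition = (1 − GI test/GI control) × 100.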

The subject of assay [2] is Mycobacterium tuberculosis. Nature of the assay: Antitubercular activity against Mycobacterium tuberculosis H37Rv at 6.25 ug/mL after 5 to 8 days. It counts as functional. In outline: as §1

Structures are written as SMILES.

The inhibition is the share of the control response that was lost under treatment. A high value points to a strong effect. `Cc1ccc(C)c2c(CC(=O)N/N=C/c3ccccc3)cc(=O)oc12`: the inhibition at 12.5 µg/mL in assay [1] was found to be 70%.
For the molecule `Cc1ccc2oc(=O)cc(CC(=O)N/N=C/c3ccccc3Cl)c2c1`, the inhibition at 6.25 µg/mL in assay [2] was determined as 34%.
Still for that read-out and setting: as for `COc1cc(/C=N/NC(=O)Cc2cc(=O)oc3ccc(C)cc23)cc(OC)c1OC`, the figure is 34%; as for `COc1ccc(/C=N/NC(=O)Cc2cc(=O)oc3ccc(C)cc23)cc1OC`, 29%; as for `Cc1ccc2oc(=O)cc(CC(=O)N/N=C/c3ccc(F)cc3)c2c1`, 26%.
`COc1cc(/C=N/NC(=O)Cc2cc(=O)oc3c(C)ccc(C)c23)cc(OC)c1OC`: the inhibition at 12.5 µg/mL in assay [1] was determined as 52%.
Molecule `Cc1ccc2oc(=O)cc(CC(=O)N/N=C/c3ccccc3)c2c1` gave an inhibition at 6.25 µg/mL in assay [2] of 34%.
Consider `Cc1ccc(C)c2c(CC(=O)N/N=C/c3ccccc3Cl)cc(=O)oc12`, for which, in assay [1], testing at 12.5 µg/mL gave an inhibition of 48%.
On the same count and under the same terms, with `Cc1ccc(C)c2c(CC(=O)N/N=C/c3ccc(N(C)C)cc3)cc(=O)oc12` the figure was 7%; with `COc1ccccc1/C=N/NC(=O)Cc1cc(=O)oc2c(C)ccc(C)c12`, 54%.
Same read-out and setting: with `Cc1cc2oc(=O)cc(CC(=O)N/N=C/c3ccc(Cl)cc3)c2cc1C` the figure was 32%.
Same read-out and setting: with `CSc1ccc(/C=N/NC(=O)Cc2cc(=O)oc3cc(C)c(C)cc23)cc1` the figure was 6%.
Molecule `Cc1cc2oc(=O)cc(CC(=O)N/N=C/c3ccccc3[N+](=O)[O-])c2cc1C` came in with an inhibition at 12.5 µg/mL in assay [1] of 11%.
In turn, `Cc1ccc2oc(=O)cc(CC(=O)N/N=C/c3ccc(Cl)cc3)c2c1` registered an inhibition at 6.25 µg/mL in assay [2] of 19%.
Still for that read-out and setting: with `Cc1ccc2oc(=O)cc(CC(=O)N/N=C/c3cccc(Cl)c3)c2c1` the figure was 21%.
In assay [2], `O=C(Cc1cc(=O)oc2cc(O)ccc12)N/N=C/c1cccc([N+](=O)[O-])c1` showed an inhibition at 6.25 µg/mL of 93%.
Same read-out and setting: with `COc1ccc(/C=N/NC(=O)Cc2cc(=O)oc3ccc(C)cc23)cc1` the figure was 33%.
Turning to `Cc1ccc(C)c2c(CC(=O)N/N=C/c3ccccc3[N+](=O)[O-])cc(=O)oc12`, in assay [1], the inhibition at 12.5 µg/mL is 65%.
Still for that read-out and setting: as for `Cc1ccc(C)c2c(CC(=O)N/N=C/c3ccc(Cl)cc3)cc(=O)oc12`, the figure is 62%.
As to `Cc1ccc2oc(=O)cc(CC(=O)N/N=C/c3ccccc3O)c2c1`, the inhibition at 6.25 µg/mL in assay [2] came to 55%.
Same read-out and setting: with `COc1cccc(/C=N/NC(=O)Cc2cc(=O)oc3ccc(C)cc23)c1` the figure was 19%.
`Cc1cc2oc(=O)cc(CC(=O)N/N=C/c3cccc([N+](=O)[O-])c3)c2cc1C`: the inhibition at 12.5 µg/mL in assay [1] turned out to be 31%.
In assay [1], `Cc1cc2oc(=O)cc(CC(=O)N/N=C/c3ccccc3Cl)c2cc1C` yielded an inhibition at 12.5 µg/mL of 17%.
In assay [1], `Cc1ccc(C)c2c(CC(=O)N/N=C/c3cccc([N+](=O)[O-])c3)cc(=O)oc12` came in with an inhibition at 12.5 µg/mL of 39%.
For `Cc1ccc2oc(=O)cc(CC(=O)N/N=C/c3cccc([N+](=O)[O-])c3)c2c1`, the inhibition at 6.25 µg/mL in assay [2] amounted to 19%.

The record behind these values is ChEMBL document CHEMBL1154457, “Synthesis, anti-tubercular activity and 3D-QSAR study of coumarin-4-acetic acid benzylidene hydrazides” (2008).
